Measurements reported in ChEMBL document CHEMBL5058577, “EUbOPEN Chemogenomics Library 2 (Multiplex)” (2022).

Tested on: Fibroblast
Assay: Multiplex assay against human fibroblast
Assay type: toxicity, cell-based
Summary of the method: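 Phenotypes for tubulin, mitochondrial mass and membrane permeability are expressed as per cents of healthy-nucleus cells. Cells were stained live at seeding with Hoechst33342, BioTracker Green Microtubule Cytoskeleton Dye, MitoTracker Red and Annexin V Alexa Fluor 680, then imaged after compound addition on a CQ1 microscope at 37°C and 5% CO2. Machine-learning gating in CellPathfinder separated Hoechst high-intensity objects from normal cells, divided normal cells by nuclear state (healthy, pyknosed, fragmented) and divided pyknosed cells into mitotic or apoptotic.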

[1] = 12 h, 1 µM, compound concentration 1 uM, replicate 1
[2] = 12 h, 1 µM, compound concentration 1 uM, replicate 2
[3] = 12 h, 10 µM, compound concentration 10 uM, replicate 1
[4] = 12 h, 10 µM, compound concentration 10 uM, replicate 2
[5] = 24 h, 1 µM, compound concentration 1 uM, replicate 1
[6] = 24 h, 1 µM, compound concentration 1 uM, replicate 2
[7] = 24 h, 10 µM, compound concentration 10 uM, replicate 1
[8] = 24 h, 10 µM, compound concentration 10 uM, replicate 2
[9] = 48 h, 1 µM, compound concentration 1 uM, replicate 1
[10] = 48 h, 1 µM, compound concentration 1 uM, replicate 2
[11] = 48 h, 10 µM, compound concentration 10 uM, replicate 1
[12] = 48 h, 10 µM, compound concentration 10 uM, replicate 2

In the case of `COc1cc(NC(=O)CCN2CCC(OC(=O)Nc3ccccc3-c3ccccc3)CC2)c(Cl)cc1CNC[C@H](O)c1ccc(O)c2[nH]c(=O)ccc12` [BATEFENTEROL], the “Population Apoptotic (%)” value [1] is reported as 53%, the “Population Fragmented Nuclei (%)” value [1] is reported as 25% and the “Population Healthy Nuclei (%)” value [1] is reported as 58%. The “Population Hoechst High Intensity Objects (%)” value [1] was 2%, the “Population Membrane Permeable-Phenotype (%)” value [1] was 0% and the “Population Mitochondria Different-Phenotype (%)” value [1] was 13%. For the same molecule, the “Population Mitotic Cells (%)” value [1] was 46%, the “Population Normal (%)” value [1] was 97% and the “Population Pyknosed Nuclei (%)” value [1] was 15%. For the same molecule, the “Population Tubulin-Different-Phenotype (%)” value [1] was 42%, the “Total Cell Count” value [1] was 181 and the “Population Apoptotic (%)” value [2] was 37%. For the same molecule, the “Population Healthy Nuclei (%)” value [2] was 54%, the “Population Hoechst High Intensity Objects (%)” value [2] was 3% and the “Population Membrane Permeable-Phenotype (%)” value [2] was 3%. The “Population Mitochondria Different-Phenotype (%)” value [2] was 7%, the “Population Mitotic Cells (%)” value [2] was 62% and the “Population Normal (%)” value [2] was 96%. The “Population Pyknosed Nuclei (%)” value [2] was 20%, the “Population Tubulin-Different-Phenotype (%)” value [2] was 50% and the “Total Cell Count” value [2] was 124. For the same molecule, the “Population Apoptotic (%)” value [3] was 46%, the “Population Fragmented Nuclei (%)” value [3] was 24% and the “Population Healthy Nuclei (%)” value [3] was 59%. For the same molecule, the “Population Hoechst High Intensity Objects (%)” value [3] was 2%, the “Population Membrane Permeable-Phenotype (%)” value [3] was 0% and the “Population Mitochondria Different-Phenotype (%)” value [3] was 22%. The “Population Mitotic Cells (%)” value [3] was 53%, the “Population Normal (%)” value [3] was 97% and the “Population Pyknosed Nuclei (%)” value [3] was 16%. For the same molecule, the “Population Tubulin-Different-Phenotype (%)” value [3] was 63%, the “Total Cell Count” value [3] was 199 and the “Population Apoptotic (%)” value [4] was 41%. The “Population Fragmented Nuclei (%)” value [4] was 44%, the “Population Healthy Nuclei (%)” value [4] was 41% and the “Population Membrane Permeable-Phenotype (%)” value [4] was 1%. The “Population Mitochondria Different-Phenotype (%)” value [4] was 23%, the “Population Mitotic Cells (%)” value [4] was 58% and the “Population Pyknosed Nuclei (%)” value [4] was 13%. For the same molecule, the “Population Tubulin-Different-Phenotype (%)” value [4] was 84%, the “Total Cell Count” value [4] was 128 and the “Population Apoptotic (%)” value [5] was 55%. The “Population Fragmented Nuclei (%)” value [5] was 21%, the “Population Healthy Nuclei (%)” value [5] was 62% and the “Population Hoechst High Intensity Objects (%)” value [5] was 1%. For the same molecule, the “Population Membrane Permeable-Phenotype (%)” value [5] was 0%, the “Population Mitochondria Different-Phenotype (%)” value [5] was 7% and the “Population Mitotic Cells (%)” value [5] was 44%. The “Population Normal (%)” value [5] was 98%, the “Population Pyknosed Nuclei (%)” value [5] was 15% and the “Population Tubulin-Different-Phenotype (%)” value [5] was 39%. The “Total Cell Count” value [5] was 174, the “Population Apoptotic (%)” value [6] was 50% and the “Population Fragmented Nuclei (%)” value [6] was 26%. The “Population Healthy Nuclei (%)” value [6] was 59%, the “Population Hoechst High Intensity Objects (%)” value [6] was 2% and the “Population Membrane Permeable-Phenotype (%)” value [6] was 3%. The “Population Mitochondria Different-Phenotype (%)” value [6] was 10%, the “Population Mitotic Cells (%)” value [6] was 50% and the “Population Normal (%)” value [6] was 97%. The “Population Pyknosed Nuclei (%)” value [6] was 14%, the “Population Tubulin-Different-Phenotype (%)” value [6] was 57% and the “Total Cell Count” value [6] was 131. The “Population Apoptotic (%)” value [7] was 51%, the “Population Fragmented Nuclei (%)” value [7] was 35% and the “Population Healthy Nuclei (%)” value [7] was 53%. The “Population Hoechst High Intensity Objects (%)” value [7] was 0%, the “Population Membrane Permeable-Phenotype (%)” value [7] was 0% and the “Population Mitochondria Different-Phenotype (%)” value [7] was 34%. The “Population Mitotic Cells (%)” value [7] was 48%, the “Population Normal (%)” value [7] was 99% and the “Population Pyknosed Nuclei (%)” value [7] was 11%. For the same molecule, the “Population Tubulin-Different-Phenotype (%)” value [7] was 63%, the “Total Cell Count” value [7] was 247 and the “Population Apoptotic (%)” value [8] was 81%. For the same molecule, the “Population Fragmented Nuclei (%)” value [8] was 46%, the “Population Healthy Nuclei (%)” value [8] was 45% and the “Population Hoechst High Intensity Objects (%)” value [8] was 1%. For the same molecule, the “Population Membrane Permeable-Phenotype (%)” value [8] was 1%, the “Population Mitochondria Different-Phenotype (%)” value [8] was 14% and the “Population Mitotic Cells (%)” value [8] was 18%. For the same molecule, the “Population Normal (%)” value [8] was 98%, the “Population Pyknosed Nuclei (%)” value [8] was 8% and the “Population Tubulin-Different-Phenotype (%)” value [8] was 80%. The “Total Cell Count” value [8] was 136, the “Population Apoptotic (%)” value [9] was 62% and the “Population Fragmented Nuclei (%)” value [9] was 23%. The “Population Healthy Nuclei (%)” value [9] was 54%, the “Population Hoechst High Intensity Objects (%)” value [9] was 3% and the “Population Membrane Permeable-Phenotype (%)” value [9] was 0%. The “Population Mitochondria Different-Phenotype (%)” value [9] was 18%, the “Population Mitotic Cells (%)” value [9] was 37% and the “Population Normal (%)” value [9] was 96%. For the same molecule, the “Population Pyknosed Nuclei (%)” value [9] was 22%, the “Population Tubulin-Different-Phenotype (%)” value [9] was 53% and the “Total Cell Count” value [9] was 185. The “Population Apoptotic (%)” value [10] was 66%, the “Population Fragmented Nuclei (%)” value [10] was 29% and the “Population Healthy Nuclei (%)” value [10] was 56%. The “Population Membrane Permeable-Phenotype (%)” value [10] was 4%, the “Population Mitochondria Different-Phenotype (%)” value [10] was 14% and the “Population Mitotic Cells (%)” value [10] was 33%. The “Population Pyknosed Nuclei (%)” value [10] was 14%, the “Population Tubulin-Different-Phenotype (%)” value [10] was 70% and the “Total Cell Count” value [10] was 130. The “Population Apoptotic (%)” value [11] was 74%, the “Population Fragmented Nuclei (%)” value [11] was 22% and the “Population Healthy Nuclei (%)” value [11] was 54%. For the same molecule, the “Population Hoechst High Intensity Objects (%)” value [11] was 1%, the “Population Membrane Permeable-Phenotype (%)” value [11] was 0% and the “Population Mitochondria Different-Phenotype (%)” value [11] was 45%. For the same molecule, the “Population Mitotic Cells (%)” value [11] was 25%, the “Population Normal (%)” value [11] was 98% and the “Population Pyknosed Nuclei (%)” value [11] was 22%. For the same molecule, the “Population Tubulin-Different-Phenotype (%)” value [11] was 77%, the “Total Cell Count” value [11] was 213 and the “Population Apoptotic (%)” value [12] was 88%. The “Population Fragmented Nuclei (%)” value [12] was 45%, the “Population Healthy Nuclei (%)” value [12] was 48% and the “Population Hoechst High Intensity Objects (%)” value [12] was 0%. For the same molecule, the “Population Membrane Permeable-Phenotype (%)” value [12] was 1%, the “Population Mitochondria Different-Phenotype (%)” value [12] was 15% and the “Population Mitotic Cells (%)” value [12] was 11%. For the same molecule, the “Population Normal (%)” value [12] was 99%, the “Population Pyknosed Nuclei (%)” value [12] was 6% and the “Population Tubulin-Different-Phenotype (%)” value [12] was 76%. For the same molecule, the “Total Cell Count” value [12] was 144.
